How the values were obtained:
[1] = target: T1, D(4) dopamine receptor (Homo sapiens) (UniProt P21917); experiment: Displacement of [3H]spiperone from human cloned dopamine D4 receptor at 100 uM
T1 sequence (whole entry): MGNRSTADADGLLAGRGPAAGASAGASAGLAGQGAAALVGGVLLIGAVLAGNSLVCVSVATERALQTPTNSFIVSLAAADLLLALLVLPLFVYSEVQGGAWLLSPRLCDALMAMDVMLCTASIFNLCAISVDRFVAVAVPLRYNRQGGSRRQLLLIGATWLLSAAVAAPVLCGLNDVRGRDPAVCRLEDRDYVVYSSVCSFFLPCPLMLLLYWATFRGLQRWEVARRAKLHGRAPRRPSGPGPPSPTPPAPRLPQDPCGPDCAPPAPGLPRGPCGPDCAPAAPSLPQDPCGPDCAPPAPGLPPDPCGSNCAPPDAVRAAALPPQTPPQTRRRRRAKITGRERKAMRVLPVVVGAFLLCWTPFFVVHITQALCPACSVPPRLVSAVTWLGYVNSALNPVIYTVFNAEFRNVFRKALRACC

D(3) dopamine receptor [2] = target: T2, D(3) dopamine receptor (Homo sapiens, UniProt P35462); experiment: Displacement of [3H]spiperone from human cloned dopamine D3 receptor at 100 uM
D(2) dopamine receptor [3] = target: T3, D(2) dopamine receptor (Homo sapiens, UniProt P14416); experiment: Displacement of [3H][…] from human cloned dopamine D2 long receptor at 100 uM
D(4) dopamine receptor = target: T4, D(4) dopamine receptor (Homo sapiens, UniProt P21917); experiment: Binding affinity to human dopamine D4.4 receptor
T4 sequence (P21917 whole entry): T1 sequence (whole entry)
How it was run: (§1)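 Competition radioligand binding at human dopamine receptors: displacement of [³H]spiperone from D2long, D3 and D4.4, screened with test compound at 10 μM, 100 nM and 1 nM. Ki values in nM are means of 2–4 experiments, each run in triplicate.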

[4] = Displacement of [3H]prazosin from pig cortical membrane adrenergic alpha-1 receptor; parameters: species or system Sus scrofa
How it was run: (§2)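 Porcine cortical membranes with selective radioligands: [³H]8-OH-DPAT or [³H][…] for 5-HT1A, [³H]ketanserin for 5-HT2, and [³H]prazosin for α1. Ki (nM) is the mean of 2–4 experiments, each in triplicate.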

[5] = Binding affinity to pig cortical membrane 5HT1A receptor; parameters: species or system Sus scrofa; how it was run: as §2
[6] = target: 5-hydroxytryptamine receptor 2A (Sus scrofa, UniProt P50129); experiment: Displacement of [3H]ketanserin from pig cortical membrane 5HT2 receptor; how it was run: as §2
D(2) dopamine receptor [7] = target: T3, D(2) dopamine receptor; experiment: Binding affinity to human dopamine D2 long receptor; how it was run: as §1
D(3) dopamine receptor [8] = target: T2, D(3) dopamine receptor; experiment: Binding affinity to human D3 receptor; how it was run: as §1
D(1A) dopamine receptor = D(1A) dopamine receptor (Sus scrofa, UniProt P50130); experiment: Binding affinity to pig cortical membrane dopamine D1 receptor
How it was run: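 Porcine D1 receptor binding: displacement of [³H]SCH23390, screened with test compound at 10 μM, 100 nM and 1 nM. Ki (nM) is the mean of 2–4 experiments, each in triplicate.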

Homo sapiens = species: Homo sapiens; experiment: Selectivity for human dopamine D4 receptor over human dopamine D2 receptor
[9] = target: Dopamine receptors; D3 & D4 (Homo sapiens) (UniProt P35462+P21917); experiment: Selectivity for human dopamine D4 receptor over human dopamine D3 receptor
[10] = Stability in human serum at 90 mins; format: ADME, cell-free; conditions: read-out: Stability
How it was run: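 The ¹⁸F-labelled radioligand was incubated in human serum for 90 min, and intact tracer was quantified by radio-HPLC.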

[11] = Distribution coefficient, log D at pH 7.4; format: physicochemical; conditions: octanol/water
How it was run: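 Lipophilicity determined on the ¹⁸F-labelled radioligand as logD at pH 7.4, n = 6.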

D(1A) dopamine receptor, sequence (P50130 whole entry): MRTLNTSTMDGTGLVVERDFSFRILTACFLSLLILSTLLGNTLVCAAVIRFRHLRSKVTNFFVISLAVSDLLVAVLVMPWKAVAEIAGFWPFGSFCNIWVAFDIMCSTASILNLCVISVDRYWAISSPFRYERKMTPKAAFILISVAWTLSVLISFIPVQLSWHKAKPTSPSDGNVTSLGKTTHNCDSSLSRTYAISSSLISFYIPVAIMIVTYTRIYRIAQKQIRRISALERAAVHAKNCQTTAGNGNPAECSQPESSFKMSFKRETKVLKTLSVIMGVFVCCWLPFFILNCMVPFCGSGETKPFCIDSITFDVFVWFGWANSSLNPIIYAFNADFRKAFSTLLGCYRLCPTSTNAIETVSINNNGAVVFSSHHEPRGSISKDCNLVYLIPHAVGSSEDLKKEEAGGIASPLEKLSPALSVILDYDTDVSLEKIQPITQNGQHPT
5-hydroxytryptamine receptor 2A, sequence (P50129 whole entry): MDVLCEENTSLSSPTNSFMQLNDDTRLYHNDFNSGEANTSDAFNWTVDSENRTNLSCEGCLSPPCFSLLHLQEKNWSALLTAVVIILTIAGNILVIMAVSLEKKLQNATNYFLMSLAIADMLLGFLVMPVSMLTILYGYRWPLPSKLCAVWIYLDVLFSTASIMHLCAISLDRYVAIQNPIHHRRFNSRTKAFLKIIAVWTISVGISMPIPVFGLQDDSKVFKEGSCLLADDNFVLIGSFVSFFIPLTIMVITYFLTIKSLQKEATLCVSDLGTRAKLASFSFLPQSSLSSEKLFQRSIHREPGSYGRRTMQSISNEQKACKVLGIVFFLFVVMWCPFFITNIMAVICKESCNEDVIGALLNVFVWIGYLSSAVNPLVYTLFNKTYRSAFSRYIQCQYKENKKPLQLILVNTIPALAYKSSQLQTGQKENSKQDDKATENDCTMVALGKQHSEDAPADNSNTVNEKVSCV
T3 sequence (P14416 whole entry): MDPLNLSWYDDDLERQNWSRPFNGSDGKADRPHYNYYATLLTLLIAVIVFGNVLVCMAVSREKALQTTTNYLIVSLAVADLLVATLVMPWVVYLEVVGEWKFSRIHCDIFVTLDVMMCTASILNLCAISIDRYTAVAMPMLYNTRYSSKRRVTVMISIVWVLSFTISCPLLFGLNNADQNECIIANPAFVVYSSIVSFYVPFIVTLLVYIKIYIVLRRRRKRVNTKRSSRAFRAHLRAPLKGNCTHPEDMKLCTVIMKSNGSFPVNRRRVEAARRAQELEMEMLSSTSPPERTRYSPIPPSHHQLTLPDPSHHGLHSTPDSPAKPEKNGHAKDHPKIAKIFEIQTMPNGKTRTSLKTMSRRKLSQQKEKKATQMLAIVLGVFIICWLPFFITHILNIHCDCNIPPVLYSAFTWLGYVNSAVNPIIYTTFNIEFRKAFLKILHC
T2 sequence (P35462 whole entry): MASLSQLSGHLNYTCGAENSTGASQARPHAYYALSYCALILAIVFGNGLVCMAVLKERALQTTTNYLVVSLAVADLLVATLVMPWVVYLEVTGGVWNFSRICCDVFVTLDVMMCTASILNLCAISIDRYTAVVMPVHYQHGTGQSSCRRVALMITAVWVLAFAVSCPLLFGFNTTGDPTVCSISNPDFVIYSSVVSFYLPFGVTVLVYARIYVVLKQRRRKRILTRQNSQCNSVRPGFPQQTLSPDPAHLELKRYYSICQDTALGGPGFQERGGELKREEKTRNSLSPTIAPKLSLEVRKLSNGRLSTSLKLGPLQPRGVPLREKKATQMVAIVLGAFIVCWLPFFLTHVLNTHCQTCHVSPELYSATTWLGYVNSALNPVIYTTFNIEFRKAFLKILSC
Dopamine receptors; D3 & D4 (Homo sapiens), sequence (P35462 whole entry, looked up, one chain of several): as the sequence (P35462 whole entry) above

Cc1ccc(N2CCN(Cc3ccc(C#N)cc3)CC2)cc1
Activity [1]: 59% | Activity (D(3) dopamine receptor [2]): 4% | Activity (D(2) dopamine receptor [3]): -0%

COc1cc(CN2CCN(c3ccccc3OC)CC2)c(OCCF)cc1OC
Ki (D(4) dopamine receptor): 1.3 nM | Ki [4]: 13 nM | Ki [5]: 100 nM | Ki [6]: 280 nM | Ki (D(2) dopamine receptor [7]): 94 nM | Ki (D(3) dopamine receptor [8]): 330 nM | Ki (D(1A) dopamine receptor): 6800 nM

COc1cccc(N2CCN(Cc3ccccc3Br)CC2)c1
Activity [1]: 4% | Activity (D(3) dopamine receptor [2]): -0% | Activity (D(2) dopamine receptor [3]): 2%

COc1ccccc1N1CCN(Cc2ccc(OCCF)cc2)CC1
Ki (D(4) dopamine receptor): 3.7 nM | Ki [4]: 47 nM | Ki [6]: 5400 nM | Ki (D(2) dopamine receptor [7]): 120 nM | Ki (D(3) dopamine receptor [8]): 77 nM | Ki (D(1A) dopamine receptor): 3400 nM

Cc1ccc(N2CCN(Cc3ccccc3Br)CC2)cc1
Activity [1]: 7% | Activity (D(3) dopamine receptor [2]): 16% | Activity (D(2) dopamine receptor [3]): 6%

COc1cc(CN2CCN(c3ccc(Cl)cc3)CC2)ccc1OCCF
Ki (D(4) dopamine receptor): 12 nM | Ratio Ki (Homo sapiens): 1750 | Ki [4]: 18 nM | Ki [5]: 18000 nM | Ki [6]: 850 nM | Ki (D(2) dopamine receptor [7]): 21000 nM | Ki (D(3) dopamine receptor [8]): 4900 nM | Ki (D(1A) dopamine receptor): 5700 nM

N#Cc1ccc(CN2CCN(c3ccc(F)cc3)CC2)cc1
Activity [1]: 47% | Activity (D(3) dopamine receptor [2]): 15% | Activity (D(2) dopamine receptor [3]): -0%

COc1cccc(N2CCN(Cc3ccc(C#N)cc3)CC2)c1
Activity [1]: 69% | Activity (D(3) dopamine receptor [2]): 6% | Activity (D(2) dopamine receptor [3]): 2%

Clc1ccc(N2CCN(Cc3cc4ccccn4n3)CC2)cc1
Ki [4]: 270 nM | Ki [5]: 1700 nM | Ki [6]: 900 nM | Ki (D(1A) dopamine receptor): 5500 nM

FCCOc1cccc(CN2CCN(c3ccc(Cl)cc3)CC2)c1
Ki (D(4) dopamine receptor): 82 nM | Ki [4]: 190 nM | Ki [5]: 3300 nM | Ki [6]: 980 nM | Ki (D(2) dopamine receptor [7]): 590 nM | Ki (D(3) dopamine receptor [8]): 1100 nM | Ki (D(1A) dopamine receptor): 5100 nM

N#Cc1ccc(CN2CCN(c3ccc(Cl)c(Cl)c3)CC2)cc1
Activity [1]: 91% | Activity (D(3) dopamine receptor [2]): -0% | Activity (D(2) dopamine receptor [3]): -0%

COc1cccc(CN2CCN(c3cccc(OC)c3)CC2)c1
Activity [1]: 46% | Activity (D(3) dopamine receptor [2]): 9% | Activity (D(2) dopamine receptor [3]): -0%

FCCOc1ccc(CN2CCN(c3ccc(Cl)cc3)CC2)cc1
Ki (D(4) dopamine receptor): 50 nM | Ki [4]: 160 nM | Ki [5]: 5200 nM | Ki [6]: 1800 nM | Ki (D(2) dopamine receptor [7]): 1100 nM | Ki (D(3) dopamine receptor [8]): 1100 nM | Ki (D(1A) dopamine receptor): 1400 nM

COc1cccc(CN2CCN(c3ccc(C)cc3)CC2)c1
Activity [1]: 45% | Activity (D(3) dopamine receptor [2]): 39% | Activity (D(2) dopamine receptor [3]): 6%

Fc1ccc(N2CCN(Cc3ccccc3Br)CC2)cc1
Activity [1]: 4% | Activity (D(3) dopamine receptor [2]): 1% | Activity (D(2) dopamine receptor [3]): 1%

COc1cc(CN2CCN(c3ccccc3OC)CC2)ccc1OCCF
Ki (D(4) dopamine receptor): 1.8 nM | Ki [4]: 21 nM | Ki [5]: 100 nM | Ki [6]: 2100 nM | Ki (D(2) dopamine receptor [7]): 310 nM | Ki (D(3) dopamine receptor [8]): 1100 nM | Ki (D(1A) dopamine receptor): 5400 nM

COc1cccc(CN2CCN(c3ccc(F)cc3)CC2)c1
Activity [1]: 18% | Activity (D(3) dopamine receptor [2]): -0% | Activity (D(2) dopamine receptor [3]): 2%

N#Cc1ccc(CN2CCN(c3ccccc3Cl)CC2)cc1
Activity [1]: 73% | Activity (D(3) dopamine receptor [2]): 2% | Activity (D(2) dopamine receptor [3]): 2%

COc1cccc(CN2CCN(c3ccccc3Cl)CC2)c1
Activity [1]: 55% | Activity (D(3) dopamine receptor [2]): 13% | Activity (D(2) dopamine receptor [3]): 4%

COc1cc(CN2CCN(c3ccc(Cl)cc3)CC2)c(OCCF)cc1OC
Ki (D(4) dopamine receptor): 1.7 nM | Ratio Ki (Homo sapiens): 450 | Ki [4]: 4.4 nM | Ki [5]: 2800 nM | Ki [6]: 100 nM | Ki (D(2) dopamine receptor [7]): 760 nM | Ratio Ki [9]: 2300 | Ki (D(3) dopamine receptor [8]): 3900 nM | Ki (D(1A) dopamine receptor): 3500 nM

COc1ccccc1N1CCN(Cc2cccc(OCCF)c2)CC1
Ki (D(4) dopamine receptor): 1.6 nM | Ki [4]: 36 nM | Ki [5]: 32 nM | Ki [6]: 1900 nM | Ki (D(2) dopamine receptor [7]): 57 nM | Ki (D(3) dopamine receptor [8]): 270 nM | Ki (D(1A) dopamine receptor): 5200 nM

COc1cccc(CN2CCN(c3ccccc3OC)CC2)c1
Activity [1]: 26% | Activity (D(3) dopamine receptor [2]): 39% | Activity (D(2) dopamine receptor [3]): 6%

Clc1ccc(N2CCN(Cc3ccccc3Br)CC2)cc1Cl
Activity [1]: -0% | Activity (D(3) dopamine receptor [2]): 14% | Activity (D(2) dopamine receptor [3]): 10%

Clc1ccccc1N1CCN(Cc2ccccc2Br)CC1
Activity [1]: 9% | Activity (D(3) dopamine receptor [2]): 4% | Activity (D(2) dopamine receptor [3]): -0%

COc1ccccc1N1CCN(Cc2ccc(C#N)cc2)CC1
Activity [1]: 82% | Activity (D(3) dopamine receptor [2]): 5% | Activity (D(2) dopamine receptor [3]): 4%

COc1ccccc1N1CCN(Cc2ccccc2Br)CC1
Activity [1]: 44% | Activity (D(3) dopamine receptor [2]): 21% | Activity (D(2) dopamine receptor [3]): 9%

COc1cccc(CN2CCN(c3ccc(Cl)c(Cl)c3)CC2)c1
Activity [1]: 92% | Activity (D(3) dopamine receptor [2]): 2% | Activity (D(2) dopamine receptor [3]): 9%

COc1cc(CN2CCN(c3ccc(Cl)cc3)CC2)c(OCC[18F])cc1OC
remaining at 1.5 h [10]: > 95% | logD [11]: 2.8

Source: ChEMBL document CHEMBL1143133, “Discovery of a dopamine D4 selective PET ligand candidate taking advantage of a click chemistry based REM linker” (Bioorg Med Chem Lett, 2008)
